Measurements as given in ChEMBL document CHEMBL1131624, “Inhibitors of acyl-CoA:cholesterol O-acyltransferase. 2. Identification and structure-activity relationships of a novel series of N-alkyl-N-(heteroaryl-substituted benzyl)-N'-arylureas” (J Med Chem, 1998).

What was measured:
[1] = molecular target: O-acyltransferase (Oryctolagus cuniculus, UniProt G1SFD9); assay: In vitro inhibitory activity against Acyl coenzyme A:cholesterol acyltransferase (ACAT) in rabbit intestinal microsomes; design: species or system Intestine
Summary of the method: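 Enzyme source was mucosal microsomes from small intestine of cholesterol-fed rabbits, incubated with [1-¹⁴C]oleoyl-CoA (Heider method, minor modifications).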

[2] = molecular target: T1, Sterol O-acyltransferase, Soat (Rattus norvegicus) (UniProt Q7TQM4+O70536); assay: Percentage reduction in total cholesterol level at >1 mg/kg; type: functional, organism-based
Summary of the method: (§1)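 Cholesterol-fed rats given compound orally as a dietary admixture in a cholesterol-enriched diet. Plasma total cholesterol compared with control and reported as percent reduction at the dose, or as ED50, the dose reducing plasma total cholesterol by 50% of the control value.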

[3] = molecular target: T1, Sterol O-acyltransferase, Soat (Rattus norvegicus); assay: Effective dose to reduce plasma total cholesterol level by 50% of the control value in cholesterol fed rats; type: functional; summary of the method: as §1
[4] = system: Rattus norvegicus; assay: Compound was evaluated for percent reduction in total cholesterol level at <0.32 mg/kg; type: functional; summary of the method: as §1
[5] = molecular target: T1, Sterol O-acyltransferase, Soat (Rattus norvegicus); assay: Percentage reduction in total cholesterol level at <1 mg/kg; type: functional, organism-based; summary of the method: as §1

Chain of O-acyltransferase (G1SFD9 1-524): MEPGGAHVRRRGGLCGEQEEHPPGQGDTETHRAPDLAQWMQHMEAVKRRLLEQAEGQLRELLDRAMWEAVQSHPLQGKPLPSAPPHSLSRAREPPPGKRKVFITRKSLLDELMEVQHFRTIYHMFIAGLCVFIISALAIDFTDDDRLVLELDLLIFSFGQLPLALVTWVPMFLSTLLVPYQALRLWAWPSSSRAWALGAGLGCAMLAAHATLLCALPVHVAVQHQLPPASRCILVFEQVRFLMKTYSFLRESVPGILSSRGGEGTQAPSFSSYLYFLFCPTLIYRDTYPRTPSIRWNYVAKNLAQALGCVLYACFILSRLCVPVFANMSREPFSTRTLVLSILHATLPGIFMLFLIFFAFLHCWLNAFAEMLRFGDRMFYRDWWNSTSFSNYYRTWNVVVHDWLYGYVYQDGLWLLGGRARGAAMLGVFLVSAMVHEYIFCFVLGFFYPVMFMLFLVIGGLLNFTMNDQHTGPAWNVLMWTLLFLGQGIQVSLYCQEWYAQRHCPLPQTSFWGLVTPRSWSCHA

| SMILES | IC50 [1] | Reduction [2] | ED50 [3] | Reduction [4] | Reduction [5] |
| --- | --- | --- | --- | --- | --- |
| Cc1cc(C)c(NC(=O)N(Cc2ccc(-c3ccccn3)cc2)C2CCCCCC2)c(C)c1 | 33 nM | 46% | > 1 mg/kg |  |  |
| O=C(Nc1c(F)cc(F)cc1F)N(Cc1ccc(-c2cccs2)cc1)C1CCCCCC1 | 18 nM | 33% | > 1 mg/kg |  |  |
| CSc1cc(C)nc(SC)c1NC(=O)N(Cc1ccc(-c2cc[nH]n2)cc1)C1CCCCCC1 | 100 nM |  | < 0.32 mg/kg | 77% |  |
| CSc1cc(C)nc(SC)c1NC(=O)N(Cc1ccccc1)Cc1cccc(-c2ccnn2C)c1 | 28 nM |  | < 1 mg/kg |  | 88% |
| Cc1cc(C)c(NC(=O)N(Cc2cccc(-c3cn[nH]c3)c2)C2CCCCCC2)c(C)c1 | 38 nM |  | 0.19 mg/kg |  |  |
| CSc1cc(C)nc(SC)c1NC(=O)N(Cc1ccccc1)Cc1cccc(-c2ccn(C)n2)c1 | 73 nM |  | < 1 mg/kg |  | 77% |
| Cc1cc(C)c(NC(=O)N(Cc2cccc(-c3nn[nH]n3)c2)C2CCCCCC2)c(C)c1 | > 1000 nM |  |  |  |  |
| CSc1cc(C)nc(SC)c1NC(=O)N(Cc1ccc(F)cc1)Cc1cccc(-c2cc[nH]n2)c1 | 250 nM |  | < 0.1 mg/kg |  |  |
| CCCCCCCN(Cc1ccc(CC(C)(C)C)cc1)C(=O)Nc1ccc(F)cc1F |  |  | 5 mg/kg |  |  |
| Cc1cc(C)c(NC(=O)N(Cc2cccc(-c3c[nH]cn3)c2)C2CCCCCC2)c(C)c1 |  |  | < 1 mg/kg |  | 84% |
| Cc1cc(C)c(NC(=O)N(Cc2ccc(-c3cccs3)cc2)C2CCCCCC2)c(C)c1 | 22 nM |  | 0.28 mg/kg |  |  |
| Cc1cc(C)c(NC(=O)N(Cc2cccc(-c3nnnn3C)c2)C2CCCCCC2)c(C)c1 |  | 26% | > 1 mg/kg |  |  |
| Cc1cc(C)c(NC(=O)N(Cc2ccc(-c3cn[nH]c3)cc2)C2CCCCCC2)c(C)c1 | 270 nM | 8% | > 1 mg/kg |  |  |
| Cc1cc(C)c(NC(=O)N(Cc2cccc(-c3nnn(C)n3)c2)C2CCCCCC2)c(C)c1 | 100 nM |  | < 1 mg/kg |  | 84% |
| CSc1cc(C)nc(SC)c1NC(=O)N(Cc1ccccc1)Cc1ccc(-c2cc[nH]n2)cc1 | 55 nM |  | < 0.32 mg/kg | 58% |  |
| Cc1cc(C)c(NC(=O)N(Cc2ccc(-c3ccnn3C)cc2)C2CCCCCC2)c(C)c1 | 24 nM |  | < 1 mg/kg |  | 64% |
| CSc1cc(C)nc(SC)c1NC(=O)N(Cc1ccc(N(C)C)cc1)Cc1cccc(-c2cc[nH]n2)c1 | 72 nM |  | < 0.1 mg/kg |  |  |
| Cc1cc(C)c(NC(=O)N(Cc2ccc(-c3ccsc3)cc2)C2CCCCCC2)c(C)c1 | 19 nM |  | 0.51 mg/kg |  |  |
| Cc1cc(C)c(NC(=O)N(Cc2cc(-c3ccccc3)on2)C2CCCCCC2)c(C)c1 | 61 nM | 28% | > 1 mg/kg |  |  |
| Cc1cc(C)c(NC(=O)N(Cc2ccc(-c3n[nH]c(C)n3)cc2)C2CCCCCC2)c(C)c1 | 120 nM | 17% | > 1 mg/kg |  |  |
| Cc1cc(C)c(NC(=O)N(Cc2ccc(-c3cnco3)cc2)C2CCCCCC2)c(C)c1 | 200 nM | 13% | > 1 mg/kg |  |  |
| Cc1cc(C)c(NC(=O)N(Cc2ccc(-c3ccccc3)o2)C2CCCCCC2)c(C)c1 | 44 nM |  | < 1 mg/kg |  | 68% |
| Cc1cc(C)c(NC(=O)N(Cc2cccc(-n3cccc3)c2)C2CCCCCC2)c(C)c1 | 20 nM |  | 0.17 mg/kg |  |  |
| Cc1cc(C)c(NC(=O)N(Cc2cccc(-c3ccn(C)n3)c2)C2CCCCCC2)c(C)c1 | 42 nM |  | < 1 mg/kg |  | 78% |
| Cc1cc(C)c(NC(=O)N(Cc2ccc(-n3ccnc3)cc2)C2CCCCCC2)c(C)c1 | 47 nM | 26% | > 1 mg/kg |  |  |

| SMILES | IC50 [1] | Reduction [2] | ED50 [3] | Reduction [4] | Reduction [5] |
| --- | --- | --- | --- | --- | --- |
| COc1ccc(CN(Cc2cccc(-c3cc[nH]n3)c2)C(=O)Nc2c(SC)cc(C)nc2SC)cc1 | 200 nM |  | < 0.1 mg/kg |  |  |
| Cc1cc(C)c(NC(=O)N(Cc2ccc(-c3cc[nH]n3)cc2)C2CCCCCC2)c(C)c1 | 52 nM | 17% | > 1 mg/kg |  |  |
| Cc1cc(C)c(NC(=O)N(Cc2ccc(-c3cnn(C)c3)cc2)C2CCCCCC2)c(C)c1 | 47 nM |  | 0.31 mg/kg |  |  |
| O=C(Nc1c(F)cc(F)cc1F)N(Cc1ccc(F)cc1)Cc1cccc(-c2cc[nH]n2)c1 |  |  | < 0.32 mg/kg | 64% |  |
| Cc1cc(C)c(NC(=O)N(Cc2ccc(-n3ccnn3)cc2)C2CCCCCC2)c(C)c1 | 42 nM | 19% | > 1 mg/kg |  |  |
| Cc1cc(C)c(NC(=O)N(Cc2cccc(-c3csc(C)n3)c2)C2CCCCCC2)c(C)c1 | 180 nM |  |  |  |  |
| CSc1cc(C)nc(SC)c1NC(=O)N(Cc1ccccc1)Cc1cccc(-c2cc[nH]n2)c1 | 99 nM |  | 0.046 mg/kg |  |  |
| Cc1cc(C)c(NC(=O)N(Cc2ccc(-c3ccccc3)s2)C2CCCCCC2)c(C)c1 | 46 nM |  | < 1 mg/kg |  | 60% |
| Cc1cc(C)c(NC(=O)N(Cc2ccc(-n3cccc3)cc2)C2CCCCCC2)c(C)c1 | 28 nM |  | < 1 mg/kg |  | 51% |
| Cc1cc(C)c(NC(=O)N(Cc2ccc(-n3nccn3)cc2)C2CCCCCC2)c(C)c1 | 130 nM | 11% | > 1 mg/kg |  |  |
| Cc1cc(C)c(NC(=O)N(Cc2ccc(-c3ccccc3)nc2)C2CCCCCC2)c(C)c1 | 260 nM |  |  |  |  |
| Cc1cc(C)c(NC(=O)N(Cc2cccc(-c3cnn(C)c3)c2)C2CCCCCC2)c(C)c1 | 44 nM |  | < 1 mg/kg |  | 74% |
| Cc1cc(C)c(NC(=O)N(Cc2cccc(-c3ccnn3C)c2)C2CCCCCC2)c(C)c1 | 35 nM | 34% | > 1 mg/kg |  |  |
| Cc1cc(C)c(NC(=O)N(Cc2ccc(-c3cccnc3)cc2)C2CCCCCC2)c(C)c1 | 130 nM |  | 0.58 mg/kg |  |  |
| O=C(Nc1c(F)cc(F)cc1F)N(Cc1ccc(-n2cccc2)cc1)C1CCCCCC1 | 27 nM | 21% | > 1 mg/kg |  |  |
| Cc1cc(C)c(NC(=O)N(Cc2ccc(N3CCN(C)CC3)cc2)C2CCCCCC2)c(C)c1 | 57 nM | 23% | > 1 mg/kg |  |  |
| Cc1cc(C)c(NC(=O)N(Cc2cc(-c3ccccc3)[nH]n2)C2CCCCCC2)c(C)c1 | 520 nM |  |  |  |  |
| Cc1cc(C)c(NC(=O)N(Cc2cc(-c3ccccc3)cs2)C2CCCCCC2)c(C)c1 | 36 nM |  | < 1 mg/kg |  | 69% |
| Cc1cc(C)c(NC(=O)N(Cc2ccccc2)Cc2cccc(-c3cc[nH]n3)c2)c(C)c1 | 21 nM | 36% | > 1 mg/kg |  |  |
| Cc1cc(C)c(NC(=O)N(Cc2cccc(-c3cc[nH]n3)c2)C2CCCC2)c(C)c1 | 22 nM |  | < 1 mg/kg |  | 76% |
| O=C(Nc1c(F)cc(F)cc1F)N(Cc1ccccc1)Cc1cccc(-c2cc[nH]n2)c1 | 14 nM |  | 0.096 mg/kg |  |  |
| CSc1cc(C)nc(SC)c1NC(=O)N(Cc1ccc(Oc2ccc(F)cc2)cc1)C1CCCCCC1 | 30 nM |  | 0.034 mg/kg |  |  |
| Cc1cc(C)c(NC(=O)N(Cc2ccc(-n3cncn3)cc2)C2CCCCCC2)c(C)c1 | 26 nM | 19% | > 1 mg/kg |  |  |
| Cc1cc(C)c(NC(=O)N(Cc2cccc(-c3cc[nH]n3)c2)C2CCCCC2)c(C)c1 | 39 nM |  | 0.12 mg/kg |  |  |
| O=C(Nc1c(F)cc(F)cc1F)N(Cc1ccc(-c2ccccn2)cc1)C1CCCCCC1 | 25 nM | 30% | > 1 mg/kg |  |  |
